Reference: paper PMC8915966 (Proceedings of the National Academy of Sciences of the …, 2022)
Where no end group is shown, it is not given here.

Key:
[1] = target: TLR4/MD-2 complex (human) (UniProt O00206); assay: SPR
[2] = test system: E. coli K1-infected ICR mice; assay: E. coli K1 sepsis mouse model; assay type: in vivo
ICR mice = assay: In vivo toxicity; details: for kidney histology, in words: 20 mg/kg, two doses for 3 d, hematoxylin and eosin
Summary of the method: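 Female ICR mice, n = 5 per group, received test compound i.p. at a low (5 mg/kg/day for 5 d) or high (20 mg/kg twice per day for 3 d) regimen. Serum creatinine, AST and ALT were measured and compared with controls by one-way ANOVA with Dunnett's test; mean ± SEM.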

RAW 264.7 cells = assay: Cytotoxicity, WST-8 assay; assay type: cell-based; details: 24 h
[3] = test system: FITC-LPS binding to RAW 264.7 cells; assay: Flow cytometry of FITC-LPS binding to RAW 264.7 cells; assay type: cell-based; details: posttreatment with 40 μM peptide, FITC-LPS 40 μg/mL, 30 min, 4 °C; MFI
Summary of the method: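 RAW 264.7 cells (10⁶) were exposed under serum-free conditions at 4 °C for 30 min to test compound (40 μM) or FITC-labelled E. coli O55:B5 LPS (40 μg/mL), given before or after the other. Cells were PBS-washed and surface fluorescence was read by flow cytometry as MFI (%). Three independent experiments, mean ± SEM, one-way ANOVA with Dunnett's test.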

TLR4 [4] = target: TLR4 (Homo sapiens, UniProt O00206); assay: SPR binding to TLR4
MD-2 [5] = target: T1, MD-2 (Homo sapiens, UniProt Q9Y6Y9); assay: SPR binding to MD-2
T1 sequence (Q9Y6Y9 19-160): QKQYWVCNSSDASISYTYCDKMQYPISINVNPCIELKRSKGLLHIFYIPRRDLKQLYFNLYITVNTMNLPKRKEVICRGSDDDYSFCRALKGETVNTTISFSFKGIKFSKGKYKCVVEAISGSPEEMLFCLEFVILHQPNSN

TLR4/MD-2 = TLR4/MD-2 (Homo sapiens, UniProt O00206+Q9Y6Y9); assay: SPR binding to TLR4/MD-2 complex
MD-2 [6] = details: read-out: binding affinity of LPS to MD-2; cited from earlier work
TLR4 [7] = details: read-out: binding affinity of LPS to TLR4; cited from earlier work
[8] = 1 mg/kg i.p., E. coli K1 5 × 10^6 CFU/mouse, serum
[9] = 20 mg/kg i.p. twice per day for 3 d, ICR mice, n = 5

Sequence of TLR4/MD-2 (O00206 24-631 limits assumed): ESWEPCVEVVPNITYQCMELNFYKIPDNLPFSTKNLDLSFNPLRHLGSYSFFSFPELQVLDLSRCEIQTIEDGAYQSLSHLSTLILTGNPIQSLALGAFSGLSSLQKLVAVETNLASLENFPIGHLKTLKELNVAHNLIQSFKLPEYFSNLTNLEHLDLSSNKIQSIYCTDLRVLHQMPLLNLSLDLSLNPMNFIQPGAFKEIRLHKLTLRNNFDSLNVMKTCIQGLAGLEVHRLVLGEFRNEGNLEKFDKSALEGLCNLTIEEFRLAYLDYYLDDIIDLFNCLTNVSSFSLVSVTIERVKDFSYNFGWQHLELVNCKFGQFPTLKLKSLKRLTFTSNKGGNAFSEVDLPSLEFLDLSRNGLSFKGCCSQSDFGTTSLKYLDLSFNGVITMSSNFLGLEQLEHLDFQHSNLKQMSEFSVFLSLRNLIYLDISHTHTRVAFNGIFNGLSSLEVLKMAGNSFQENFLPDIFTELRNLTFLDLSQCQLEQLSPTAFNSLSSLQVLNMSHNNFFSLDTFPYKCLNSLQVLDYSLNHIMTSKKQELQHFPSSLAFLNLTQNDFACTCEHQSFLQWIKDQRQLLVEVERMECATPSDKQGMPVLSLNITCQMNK
Sequence of TLR4/MD-2 (Q9Y6Y9 17-160 limits assumed): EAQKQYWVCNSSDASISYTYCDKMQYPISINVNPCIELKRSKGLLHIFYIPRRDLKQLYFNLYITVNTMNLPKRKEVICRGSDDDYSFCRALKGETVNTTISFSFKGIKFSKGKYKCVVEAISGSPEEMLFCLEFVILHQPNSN
Sequence of TLR4/MD-2 complex (human) (O00206 24-839, one chain of several): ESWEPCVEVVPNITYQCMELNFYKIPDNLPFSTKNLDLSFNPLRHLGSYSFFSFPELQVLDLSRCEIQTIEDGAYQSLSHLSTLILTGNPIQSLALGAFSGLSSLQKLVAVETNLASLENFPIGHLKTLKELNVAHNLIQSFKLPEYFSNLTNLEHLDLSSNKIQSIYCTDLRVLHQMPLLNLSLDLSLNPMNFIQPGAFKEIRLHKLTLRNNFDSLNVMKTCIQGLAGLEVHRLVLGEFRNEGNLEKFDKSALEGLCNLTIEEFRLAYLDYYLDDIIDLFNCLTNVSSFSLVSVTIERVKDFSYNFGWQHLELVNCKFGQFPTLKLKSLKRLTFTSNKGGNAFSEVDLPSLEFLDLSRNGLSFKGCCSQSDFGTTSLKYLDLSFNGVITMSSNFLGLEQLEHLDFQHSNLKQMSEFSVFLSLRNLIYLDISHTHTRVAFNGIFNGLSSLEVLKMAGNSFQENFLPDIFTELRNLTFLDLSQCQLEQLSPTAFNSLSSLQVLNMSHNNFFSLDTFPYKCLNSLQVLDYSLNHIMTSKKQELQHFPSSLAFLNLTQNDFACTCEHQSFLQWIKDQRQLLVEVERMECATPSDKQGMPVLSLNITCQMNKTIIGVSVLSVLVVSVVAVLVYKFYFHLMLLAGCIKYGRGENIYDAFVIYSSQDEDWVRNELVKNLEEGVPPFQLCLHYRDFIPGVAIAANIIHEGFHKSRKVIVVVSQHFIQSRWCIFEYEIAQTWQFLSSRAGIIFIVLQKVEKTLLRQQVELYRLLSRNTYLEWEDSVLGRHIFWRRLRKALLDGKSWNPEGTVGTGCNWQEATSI
Sequence of TLR4 (Homo sapiens, UniProt O00206) (O00206 24-839): as the sequence (O00206 24-839, one chain of several) above

papiliocin G23P (peptide)
fold lower affinity compared to papiliocin [1]: 100 fold

papiliocin P24G (peptide)
fold lower affinity compared to papiliocin [1]: 10 fold

Polymyxin B [PMB]
reduction of endotoxin levels ([2]; 1 mg/kg i.p., E. coli K1 5 × 10^6 CFU/mouse, 16 h later, n = 5): 34.6% | ALT level reduced to [2, 8]: 19.4% | AST level reduced to [2, 8]: 25.7% | BUN level reduced to [2, 8]: 16.7% | serum and lung tissue levels of TNF-α and IL-6, in words ([2]; 1 mg/kg, compared to E. coli K1–infected control mice, ELISA): significantly reduced | lung tissue histology, in words ([2]; 1 mg/kg, hematoxylin and eosin, neutrophil infiltration): significantly protected against lung damage | elevation of blood urea nitrogen (BUN) level (ICR mice; [9]): 26.6% | elevation of serum creatinine level (ICR mice; [9]): 37.1% | increase of ALT level (ICR mice; [9]): 30.6% | increase of AST level (ICR mice; [9]): 17.8% | kidney histology, in words (ICR mice): notable kidney damage | cell survival rate (RAW 264.7 cells; 50 μM peptide): 30.6% | cell survival rate (RAW 264.7 cells; 100 μM peptide): 15.5% | competitive displacement of prebound LPS on RAW 264.7 cells [3]: no competitive impact

RWKIFKKIEKVGRNVRDGIIKAGPAVAVVGQAATVVK-NH2 [Papiliocin]
Kd (TLR4 [4]): 410 nM | Kd (MD-2 [5]): 1100 nM | change in creatinine level compared to the control, in words (ICR mice; 5 mg/kg/day for 5 d and 20 mg/kg twice per day for 3 d, i.p.): neither lower dose of PMB nor any dose of papiliocin induced any aberrant changes in creatine level | kidney histology, in words (ICR mice): did not show any signs of morphology changes in the kidneys | Kd (TLR4/MD-2): 3.7 µM | kon (TLR4/MD-2; read-out: association rate, TLR4/MD-2 complex): 3850 M⁻¹ s⁻¹ | koff (TLR4/MD-2; read-out: dissociation rate, TLR4/MD-2 complex): 0.0141 s⁻¹ | cell survival rate (RAW 264.7 cells; 50 μM peptide): 100% | cell survival rate (RAW 264.7 cells; 100 μM peptide): 78.0%

papiliocin (peptide)
koff [1]: 0.0141 s⁻¹ | kon [1]: 3850 M⁻¹ s⁻¹

lipopolysaccharide [LPS]
Kd (MD-2 [6]): 8.7 µM | Kd (TLR4 [7]): 14.1 µM
